Data taken from ChEMBL document CHEMBL3745658, “An Orally Bioavailable, Indole-3-glyoxylamide Based Series of Tubulin Polymerization Inhibitors Showing Tumor Growth Inhibition in a Mouse Xenograft Model of Head and Neck Cancer” (J Med Chem, 2015).
Converted amounts (≈) assume the structure as drawn. The source made the active and inactive calls. No cut-off for these calls is given here.

How the values were obtained:
[1] = Apparent permeability from apical to basolateral side in human Caco2 cells assessed as drug recovery at 10 uM at pH 7.4 after 60 mins by mass spectrometry; assay type: ADME, cell-based; details: Caco-2, pH 7.4, read-out: Drug recovery
Tubulin (Sus scrofa) [2] = target: T1, Tubulin (Sus scrofa) (UniProt P02554+P02550); test: Displacement of [3H]-vinblastine from biotinylated porcine tubulin after 15 mins by competitive binding assay; assay type: protein assay
Summary of the method: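 Biotinylated porcine tubulin, 0.2 μM [3H]-vinblastine, SPA beads and test compound combined together in G-PEM with 1 mM GTP, 3% DMSO, duplicate wells, 15 min at rt before counting. Nonspecific binding taken with 1000-fold unlabeled excess. IC50 from seven-point semilog curves, four-parameter fit.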

SH-SY5Y = test: Cytotoxicity against human SH-SY5Y cells assessed as reduction in cell viability after 72 hrs by MTT assay; assay type: functional, cell-based
Summary of the method: (§1)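 Cells plated at an appropriate density and left 24 h to attach, then dosed in triplicate with compound diluted from 10 mM DMSO stocks into full growth medium (added at 2× final concentration). After 72 h, cells PBS-washed and given MTT (0.5 mg/mL in PBS) for 45−60 min. Formazan dissolved in 0.1 M HCl/2-propanol, A570 read (650 nm reference). Viability normalised to DMSO control; LC50 by nonlinear regression.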

FaDu [3] = test: Cytotoxicity against human FADU multicellular tumor spheroid assessed as reduction of spheroid volume by light microscopy; assay type: functional, cell-based
Summary of the method: (§2)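 Monocultured FaDu spheroids dosed over a concentration range and imaged at 0, 2, 4 and 7 days post-dosing. Volume followed over time, fragmentation scored at the 7-day end point, and EC50 for disruption derived from 7-day dose–response plots. Two independent experiments, mean ± SEM.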

FaDu [4] = test: Cytotoxicity against human FADU multicellular tumor spheroid assessed as induction of spheroid disruption incubated for 7 days by light microscopy; assay type: functional, cell-based; summary of the method: as §2
Tubulin [5] = target: T2, Tubulin (Sus scrofa, UniProt P02554+P02550); test: Inhibition of porcine brain tubulin polymerization assessed as reduction in GTP-induced microtubule assembly after 60 mins by OD340 method
FaDu [6] = test: Antitumor activity against human FADU cells xenografted in CD-1 mouse assessed as inhibition of tumor growth at 10 to 20 mg/kg, po qd for 10 days measured at 3 to 9 days; assay type: functional, organism-based
Summary of the method: (§3)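 FaDu xenografts established in mice, then test agent given by oral gavage once daily for 10 days; tumor volume followed against an untreated control group, with significance assessed at days 3, 6, 9, 13 and 15.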

FaDu [7] = test: Cell cycle arrest in human FADU cells assessed as accumulation at G2/M phase after 24 hrs by propidium iodide staining-based flow cytometry; assay type: functional
Summary of the method: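 FaDu cells seeded at 10^5/well, attached overnight, then exposed to compound in full growth medium at 37 °C for 24 h. Cells were trypsinized, fixed in ice-cold 70% ethanol, treated with RNase A (100 μg/mL), stained overnight in the dark with propidium iodide (50 μg/mL), and analysed by flow cytometry with at least 10000 events per sample.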

FaDu [8] = test: Antitumor activity against human FADU cells xenografted in CD-1 mouse assessed as tumor volume recovery at 10 mg/kg, po qd for 10 days measured between 6 and 9 days; assay type: functional, organism-based; summary of the method: as §3
Tubulin (Sus scrofa) [9] = target: T1, Tubulin (Sus scrofa); test: Displacement of [3H]-paclitaxel from biotinylated porcine tubulin after 25 mins by competitive binding assay; assay type: protein assay
Summary of the method: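 Biotinylated porcine tubulin precoupled to SPA beads for 30 min at 4 °C, then 0.05 μM [3H]-paclitaxel and test compound added in G-PEM with 1 mM GTP, 3% DMSO, duplicate wells, 25 min at rt. Nonspecific binding taken with 1000-fold unlabeled excess. IC50 from seven-point semilog curves, four-parameter fit.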

FaDu [10] = test: Selectivity index, ratio of EC50 for cell cycle arrest in human FADU cells to LC50 for cytotoxicity against human FADU cells; assay type: functional
Summary of the method: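 G2/M arrest EC50 came from a 24 h dose–response of propidium iodide flow cytometry in FaDu cells. It was compared with the LC50 from a 72 h MTT assay in FaDu cells (triplicate wells, A570, viability relative to DMSO, nonlinear regression).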

SK-MEL-28 = test: Cytotoxicity against human SK-MEL-28 cells assessed as reduction in cell viability after 72 hrs by MTT assay; assay type: functional, cell-based; summary of the method: as §1
FaDu [11] = test: Induction of microtubule disruption in human FADU cells at 250 nM after 24 hrs by immunofluorescence staining method; assay type: functional, cell-based
[12] = Metabolic stability in CD-1 mouse liver microsomes assessed as half life at 1 uM preincubated for 5 mins before addition of NADPH by LC-MS/MS method; assay type: ADME
[13] = Apparent permeability from apical to basolateral side in human Caco2 cells at 10 uM at pH 7.4 after 60 mins by mass spectrometry; details: Caco-2, pH 7.4
SCC-4 = test: Cytotoxicity against human SCC4 cells assessed as reduction in cell viability after 72 hrs by MTT assay; assay type: functional, cell-based; summary of the method: as §1
FaDu [14] = test: Induction of microtubule disruption in human FADU cells assessed as multipolarization of spindle at 50 nM after 24 hrs by immunofluorescence staining method; assay type: functional, cell-based
FaDu [15] = test: Cytotoxicity against human FADU cells assessed as reduction in cell viability after 72 hrs by MTT assay; assay type: functional; details: read-out: LC50 (the source's name)
[16] = Solubility in 2% DMSO containing 50 mM potassium phosphate buffer solution pH 7.4 at 10 uM by dynamic light scattering method; details: pH 7.4, 10 µM
FaDu [17] = test: Ratio of EC50 for human FADU multicellular tumor spheroid to LC50 for human FADU cells; assay type: functional
Summary of the method: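 FaDu spheroids were dosed over a range of concentrations, and spheroid volume was measured at the 7-day endpoint. EC50 for disruption came from dose–response plots, combining two independent experiments. This was compared with the 72 h monolayer MTT LC50 (triplicate wells, nonlinear regression, viability relative to DMSO).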

Tubulin [18] = target: T2, Tubulin; test: Displacement of [3H]-colchicine from biotinylated porcine tubulin after 2 hrs by competitive binding assay; assay type: protein assay
Summary of the method: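 Biotinylated porcine tubulin (750 ng/well) with 0.1 μM [3H]-colchicine and test compound in G-PEM with 1 mM GTP, 3% DMSO, duplicate wells, 2 h at 37 °C. Streptavidin SPA beads then added for 45 min at 37 °C. Nonspecific binding taken with 1000-fold unlabeled excess. IC50 from seven-point semilog curves, four-parameter fit.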

FaDu [19] = test: Cytotoxicity against human FADU multicellular tumor spheroid assessed as effect on normal spheroid growth at 1 uM incubated for 2 to 3 days by light microscop; assay type: cell-based
Summary of the method: (§4)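 FaDu monoculture spheroids were dosed once and imaged at 0, 2, 4 and 7 days after dosing. Fragmentation and growth were judged against untreated spheroids.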

FaDu [20] = test: Cytotoxicity against human FADU multicellular tumor spheroid assessed as dispersion of cells from the spheroid at 1 uM incubated for 2 to 7 days by light microscopy; assay type: functional, cell-based; summary of the method: as §4
[21] = Solubility in 2% DMSO containing 50 mM potassium phosphate buffer solution at pH 7.4 by dynamic light scattering method; details: 50 mM potassium phosphate buffer with 2% DMSO
MES-SA = test: Cytotoxicity against human MES-SA cells assessed as reduction in cell viability after 72 hrs by MTT assay; assay type: functional, cell-based; summary of the method: as §1
[22] = Efflux ratio of apparent permeability from basolateral to apical side over apical to basolateral side in human Caco2 cells; details: Caco-2
MES-SA/Dx5 = test: Cytotoxicity against multidrug resistant human MES-SA/Dx5 cells assessed as reduction in cell viability after 72 hrs by MTT assay; assay type: functional, cell-based; summary of the method: as §1

COCCn1cc(C(=O)C(=O)Nc2ccc(OC(C)C)nc2)c2ccccc21
recovery at 1 h, 10 µM [1]: < 50%
Activity (Tubulin (Sus scrofa) [2]): Active
Activity (SH-SY5Y): Active
Activity (FaDu [3]): Dose-dependent effect
Activity (FaDu [4]): Dose-dependent effect
EC50 (FaDu [4]; 168 h): 113 nM
IC50 (Tubulin [5]): 6600 nM
TGI (FaDu [6]): Active
Activity (FaDu [7]): Dose-dependent effect
EC50 (FaDu [7]): 90 nM
TGI (FaDu [8]): inactive
Activity (Tubulin (Sus scrofa) [9]): inactive
Ratio (FaDu [10]): 2
Activity (SK-MEL-28): Active
Activity (FaDu [11]): Active
half-life at 1 µM [12]: 1.65 h
Papp A→B at 1 h, 10 µM [13]: 15.2 ×10⁻⁶ cm/s
Activity (SCC-4): Active
Activity (FaDu [14]): Active
CC50 (FaDu [15]): 55 nM
solubility [16]: soluble
Ratio (FaDu [17]): 2
IC50 (Tubulin [18]): 500 nM
Activity (FaDu [19]): Non-toxic
Activity (FaDu [20]): Active
solubility kinetic [21]: 10 µM (≈ 3.81 µg/mL)
Activity (MES-SA): Active
efflux ratio [22]: 0.9
Activity (MES-SA/Dx5): Active
